Compounds with a hit are over-represented: about 3.5% of the library has one in this group of screens.
RGS4 act: RGS4 potentiators or activators, primary screen, cell-based, HEK293 M3R inducible RGS4, calcium flux | carbachol calcium flux Fluo4; stronger effect = lower value | B-score at 10 µM | hit rate 0.92% among 310,000;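 active = B-score of the integrated calcium signal more than 4 SD below the library mean, with starting fluorescence not abnormally high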;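 note: negative B-score means reduced calcium response which marks RGS4 activation or potentiation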
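Assay system: HEK293 FlpIn-TREx cells, stable M3R, doxycycline-inducible RGS4 / Probe or stimulus: carbachol, ECmax concentration / Times: overnight RGS4 induction, 30 min dye load 37 °C, 20 min compound RT / Signal: kinetic calcium fluorescence imaging with Fluo4-AM dye, 2 µM / Measure: Agonist-evoked peak-minus-minimum fluorescence over baseline, integrated ratio, B score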
RGS4 inh: RGS4 inhibitors, primary screen, cell-based, HEK293 M3R inducible RGS4, calcium flux | hit rate 0.45% among 310,000 | Fluo-4 calcium flux; stronger effect = higher value; triggered by carbachol at its EC20 | Regulator of G-protein signaling 4 (Homo sapiens), P49798 | B-score at 10 µM;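 active = B-score, a plate-corrected calcium signal, over three deviations above library mean, with baseline fluorescence within five deviations of library mean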;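 note: RGS4 expression induced by doxycycline in cells with stable M3 receptor; B-score is computed from the integrated fluorescence ratio over baseline after carbachol; higher B-score means a larger calcium signal and so more RGS4 inhibition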
Target sequence (P49798 whole entry, looked up): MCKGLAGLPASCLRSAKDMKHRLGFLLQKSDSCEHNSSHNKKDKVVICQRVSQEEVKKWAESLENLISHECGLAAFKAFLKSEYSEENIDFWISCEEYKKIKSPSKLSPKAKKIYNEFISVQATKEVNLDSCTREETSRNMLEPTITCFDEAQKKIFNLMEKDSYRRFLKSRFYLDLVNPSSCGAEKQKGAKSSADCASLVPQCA
MrgX1 agonist: agonists of human MrgX1 receptor, primary screen, HEK293 cells, Fluo-4 calcium flux | B-score at 10 µM | hit rate 0.44% among 310,000 | Fluo-4 calcium fluorescence, agonist mode; stronger effect = higher value;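 active = calcium response B-score plate-corrected fluorescence ratio at least 3 library SD, with starting fluorescence B-score inside 5 SD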
Target sequence (Q96LB2 whole entry, looked up): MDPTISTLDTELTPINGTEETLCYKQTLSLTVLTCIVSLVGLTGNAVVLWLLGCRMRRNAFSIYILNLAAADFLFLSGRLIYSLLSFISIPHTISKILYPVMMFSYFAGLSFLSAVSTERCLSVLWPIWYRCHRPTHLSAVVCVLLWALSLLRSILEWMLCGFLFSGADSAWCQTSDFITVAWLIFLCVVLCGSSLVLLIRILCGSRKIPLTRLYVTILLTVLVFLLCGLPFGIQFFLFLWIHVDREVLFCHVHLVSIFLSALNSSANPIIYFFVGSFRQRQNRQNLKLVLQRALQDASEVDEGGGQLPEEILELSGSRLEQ
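Material: HEK293 cells stably expressing human MrgX1 receptor | Quantity: 15,000 cells per well | Times: Cells plated overnight, dye loaded 0.5 h 37 °C, 0.5 h room temperature | Measured by: Kinetic Fluo-4 NW fluorescence of intracellular calcium | Control set: Positive and negative controls per plate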
MrgX1 antag: antagonists of human MrgX1 receptor, primary screen, HEK293 cells, Fluo-4 calcium flux; BAM8-22 antagonism; stronger effect = lower value; B-score at 10 µM; hit rate 1.3% among 310,000; AID 588676, 2011;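 active = calcium-response B-score plate-corrected more than 3 library SD below zero, starting fluorescence within 5 deviations, no agonist response on first addition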;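 note: peak minus trough fluorescence over baseline after final BAM8-22 challenge near maximal dose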
MrgX1 PAM: positive allosteric modulators of MrgX1, primary screen, HEK293 cells, Fluo-4 calcium flux. FDSS; stronger effect = higher value. Mas-related G-protein coupled receptor member X1 (Homo sapiens), Q96LB2. hit rate 0.63% among 310,000. B-score at 10 µM;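 active = plate-corrected calcium response at least 3 library SD above typical, normal starting fluorescence, not activating the receptor alone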;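 note: compound read alongside a low EC10 to EC30 dose of BAM8-22 agonist; peak minus trough fluorescence over baseline measured at the second addition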
RGS4 activ val: reduced carbachol calcium response, RGS4-induced M3R cells, confirmation, RGS4 activator project, cell-based, HEK293 M3R/RGS4 inducible, calcium flux, duplicate; carbachol calcium flux Fluo4; hit rate 89% among 1,100; inhibition, % at 10 µM; shares compounds with RGS4 act;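 active = inhibition above 3 SD of the buffer control wells, cut at about 41% in these data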;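 note: signal is the integrated peak-minus-minimum Fluo4 fluorescence over baseline ratio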
RGS4 act ctr: counter-screen for RGS4 activators: effect in non-induced cells; shares compounds with RGS4 act; AID 602283; inhibition, % at 10 µM; HEK293 M3R non-induced RGS4, Fluo4 calcium flux; after carbachol challenge at its EC90; hit rate 82% among 1,100;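 active = inhibition exceeding 3 SD of buffer-only control wells, cut at about 26% in these data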;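 note: percent drop in integrated peak-minus-baseline over baseline Fluo4 ratio after carbachol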
RGS4 block valid: enhanced carbachol calcium response, M3R/RGS4 cells, RGS4 inhibitor project, cell-based, validation screen, HEK293 M3R/RGS4, calcium flux; AID 492999, 2010; calcium response, % at 10 µM; shares compounds with RGS4 inh; hit rate 65% among 1,700; carbachol calcium Fluo-4 fluorescence; carbachol added at its EC20; 0 = buffer wells, 100 = carbachol control;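 active = duplicate-averaged calcium response above the buffer-only control mean plus 5 SD of those controls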;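 note: integrated fluorescence ratio F max minus min over baseline F0; higher response in RGS4-induced cells means RGS4 inhibition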
RGS4 uninduced: carbachol calcium response in non-induced M3R cells, confirmation, counter-screen for RGS4 inhibitor project, cell-based, HEK293 M3R; shares compounds with RGS4 inh; carbachol calcium Fluo-4; submaximal (EC20) carbachol stimulus; buffer wells 0%, carbachol control wells 100%; activity (percent), % at 10 µM; hit rate 20% among 1,900; AID 493000, 2010; call rule not given here;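 note: RGS4 induction absent so cells express M3R without RGS4; higher means more calcium signal and flags a non-specific hit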
RGS4 inh ctr2: signal in non-induced cells without carbachol, RGS4 inhibitor counter-screen; shares compounds with RGS4 inh; HEK293 M3R/RGS4 non-induced, Fluo-4 calcium, no carbachol; normalised: buffer wells 0%, carbachol wells 100%; hit rate 22% among 1,900; calcium response (agonist-mode artifact), % at 10 µM;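 active = duplicate-averaged calcium rise in uninduced cells above buffer wells' mean plus 5 SD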
MrgX1 ant reconf: MrgX1 receptor antagonists, duplicate retest, confirmation, HEK293 cells, Fluo-4 calcium flux; BAM8-22 calcium flux; stronger effect = lower value; AID 602420, 2012; hit rate 19% among 2,300; shares compounds with MrgX1 antag; remaining BAM8-22 calcium response % of control (stronger effect = lower value), % at 10 µM;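 active = remaining agonist calcium response no higher than 100% minus 3 SD of agonist-only control wells, with starting fluorescence near control levels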;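 note: agonist BAM8-22 given at a near maximal EC90 to ECmax level; peak minus minimum fluorescence divided by baseline after agonist addition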
HEK293 Ca flux: nonspecific calcium signal in parental HEK293, confirmation, counter-screen for MrgX1 antagonist project, parental HEK293 cells, Fluo-4 calcium flux; shares compounds with MrgX1 antag; Fluo-4 calcium fluorescence, FDSS; fluorescence ratio F(max-min)/F0 at 10 µM; hit rate 2% among 4,000; AID 624111, 2012;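 active = duplicate-averaged calcium fluorescence ratio at least three times the standard deviation of buffer wells, a nonspecific response in parental cells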
HEK293 Ca counter: calcium response in parental HEK293 cells, primary screen, counter-screen for MrgX1 allosteric activator project, cell-based, Fluo-4 calcium flux, duplicate; Fluo-4 fluorescence ratio; stronger effect = higher value; fluorescence ratio F(max-min)/F0 at 10 µM; shares compounds with MrgX1 antag; hit rate 0.4% among 4,000;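 active = calcium fluorescence ratio, averaged over duplicates, at least 3 SD of the buffer-well ratio, meaning a nonspecific response in receptor-free cells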;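 note: untransfected parental HEK293 lacking MrgX1 used as counterscreen for MrgX1 allosteric activators; fluorescence change taken during the second addition on a kinetic imager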
HEK293 Ca cntr2: calcium response in parental HEK293 cells, primary screen, counter-screen for MrgX1 agonist project, cell-based, Fluo-4 calcium flux, duplicate, agonist mode; shares compounds with MrgX1 antag; fluorescence ratio F(max-min)/F0 at 10 µM; hit rate 8.7% among 4,000; Fluo-4 calcium fluorescence (FDSS); stronger effect = higher value;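 active = calcium fluorescence ratio at least three times the spread of buffer wells, meaning a non-specific response in parental cells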
An asterisk follows results filed as active; i = inactive; nt = no result given.

SMILES	RGS4 act	RGS4 inh	MrgX1 agonist	MrgX1 antag	MrgX1 PAM	RGS4 block valid	RGS4 uninduced	RGS4 inh ctr2	others
CCC(=NCC1CCCO1)c1c(O)n(-c2ccc(Cl)cc2)c(=O)[nH]c1=O (configuration not stated)	i	i	i	i	i	nt	nt	nt
CC1(C)CC(=O)C=C(NCCN2CCN(C(=O)Cc3ccc(Cl)cc3)CC2)C1	i	i	i	i	i	nt	nt	nt
CN1/C(=C\C=C\C2=[N+](C)c3ccc4ccccc4c3C2(C)C)C(C)(C)c2ccccc21	nt	nt	i	i	i	nt	nt	nt
Cc1nn(Cc2ccccc2)c(C)c1C(=O)OCC(=O)NC1CCS(=O)(=O)C1 (configuration not stated)	i	i	i	i	i	nt	nt	nt
CCC[N+]12CCC(CC1)C(C(O)(c1ccccc1)c1ccccc1)C2 (configuration not stated)	i	i	i	i	i	nt	nt	nt
CN1CCc2cc3c(c4c2C1Cc1ccccc1-4)OCO3 (configuration not stated)	-7.8*	i	i	-6.6*	i	nt	nt	nt	RGS4 activ val=0;RGS4 act ctr=0;MrgX1 ant reconf=i;HEK293 Ca flux=i;HEK293 Ca counter=i;HEK293 Ca cntr2=i
C/C(=C\c1ccc(N(C)C)cc1)[N+](=O)[O-]	i	7.6*	i	i	i	24%*	62%*	14%*
CCN(CC)C(=O)Cn1cc(/C=C2\C(=O)NC(=O)N(c3ccccc3F)C2=O)c2ccccc21	i	6.6*	27*	i	i	38%*	i	430%*
CN1CCc2nc(SCc3cccc(Br)c3)c(C#N)cc2C1	i	i	i	-4.7*	i	nt	nt	nt	MrgX1 ant reconf=i;HEK293 Ca flux=i;HEK293 Ca counter=i;HEK293 Ca cntr2=i

Source: PubChem BioAssay
